≈ marks a conversion by molar mass, not a printed value. Calls of active or inactive are those of the source. The rule behind the calls is not given here.
Key:
[1] = test system: Candida albicans; experiment: Antifungal activity against Candida albicans SC5314 after 24 hrs; format: functional; conditions: SC5314, 24 h
Summary of the method: (§1)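 Broth dilution MIC per NCCLS recommendations. Compounds were dissolved in DMSO in growth medium, then inoculated and incubated at 35 °C, with growth read at 24 h for C. albicans. MIC80 is the first well showing about 80% growth reduction versus the drug-free well. Values are the mean of three replicate tests.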

[2] = test system: Cryptococcus neoformans; experiment: Antifungal activity against Cryptococcus neoformans after 72 hrs; format: functional
Summary of the method: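 NCCLS-based broth dilution against C. neoformans. Test agents were in DMSO in growth medium, inoculated and held at 35 °C, and MIC80 was read at 72 h. MIC80 is the first well with roughly 80% less growth than the drug-free well. Each value averages three replicate tests.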

[3] = test system: Aspergillus fumigatus; experiment: Antifungal activity against Aspergillus fumigatus after 5 to 7 days; format: functional
Summary of the method: (§2)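 Filamentous fungi were tested by broth dilution following NCCLS recommendations. Compounds were dissolved in DMSO in growth medium, inoculated and incubated at 35 °C, with MIC80 read after 5–7 days. MIC80 is the first well with approximately 80% growth reduction relative to the drug-free well. Results are the mean of three replicates.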

[4] = test system: Candida albicans; experiment: Antifungal activity against Candida albicans SCY0109 after 24 hrs; format: functional; conditions: SCY0109, 24 h; summary of the method: as §1
[5] = test system: Nannizzia gypsea; experiment: Antifungal activity against Microsporum gypseum after 5 to 7 days; format: functional; summary of the method: as §2
[6] = test system: Pichia kudriavzevii; experiment: Antifungal activity against Candida krusei after 5 to 7 days; format: functional
Summary of the method: (§3)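 MIC measured by broth dilution per NCCLS recommendations. Compounds were dissolved in DMSO in growth medium, inoculated and incubated at 35 °C. MIC80 is the first well with approximately 80% lower growth than the drug-free well. Values are the mean of three replicate tests.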

[7] = test system: Trichophyton rubrum; experiment: Antifungal activity against Trichophyton rubrum after 5 to 7 days; format: functional
Summary of the method: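 Broth dilution per NCCLS recommendations against an ATCC strain; compounds dissolved in DMSO in growth medium; incubated at 35 °C. MIC80 is the first well with about 80% growth reduction versus the drug-free well, read at 5–7 days for filamentous fungi. Values are the mean of three replicate tests.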

[8] = test system: Nakaseomyces glabratus; experiment: Antifungal activity against Candida glabrata after 5 to 7 days; format: functional
[9] = test system: Candida tropicalis; experiment: Antifungal activity against Candida tropicalis after 24 hrs; format: functional; summary of the method: as §3
[10] = test system: Candida parapsilosis; experiment: Antifungal activity against Candida parapsilosis after 5 to 7 days; format: functional; conditions: Lodderomyces parapsilosis
[11] = test system: Candida albicans; experiment: Antifungal activity against Candida albicans SC5314 infected in ICR mouse assessed as increase in host survival at 1 mg/kg, po qd for 7 days starting from 2 hrs post infection measured up to 20 days; format: functional, organism-based
Summary of the method: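 Male ICR mice (18–22 g, ten per group) were immunosuppressed with intraperitoneal cyclophosphamide 100 mg/kg once daily for 3 days. They were then infected with 0.4 ml of […] C. albicans SC5314. Oral dosing in 0.5% carboxymethylcellulose suspension began 2 h post-infection, with vehicle-only controls. Read-out was mean survival days over 20 days.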

Structure (SMILES)	MIC80 [1] [µg/mL]	MIC80 [2] [µg/mL]	MIC80 [3] [µg/mL]	MIC80 [4] [µg/mL]	MIC80 [5] [µg/mL]	MIC80 [6] [µg/mL]	MIC80 [7] [µg/mL]	MIC80 [8] [µg/mL]	MIC80 [9] [µg/mL]	MIC80 [10] [µg/mL]	Activity [11]
C[C@@H](n1cc(-c2ccsc2)nn1)[C@](O)(Cn1cncn1)c1ccc(F)cc1F	0.0625 (≈ 0.155 µM)	0.0625 (≈ 0.155 µM)	4 (≈ 9.94 µM)	–	–	–	–	–	–	–	–
CCCN[C@H](C)[C@](O)(Cn1cncn1)c1ccc(F)cc1F	0.125 (≈ 0.403 µM)	0.0625 (≈ 0.201 µM)	8 (≈ 25.8 µM)	–	–	–	–	–	–	–	–
C[C@@H](c1ncncc1F)[C@](O)(Cn1cncn1)c1ccc(F)cc1F [VORICONAZOLE]	0.0312 (≈ 0.0895 µM)	0.0312 (≈ 0.0895 µM)	0.25 (≈ 0.716 µM)	0.0156 (≈ 0.0447 µM)	0.25 (≈ 0.716 µM)	0.25 (≈ 0.716 µM)	0.125 (≈ 0.358 µM)	0.0312 (≈ 0.0895 µM)	0.25 (≈ 0.716 µM)	0.0312 (≈ 0.0895 µM)	–
Cc1ccc(CN(C2CC2)[C@H](C)[C@](O)(Cn2cncn2)c2ccc(F)cc2F)cc1	8 (≈ 19.4 µM)	5 (≈ 12.1 µM)	> 64	–	–	–	–	–	–	–	–
CCCCCN[C@H](C)[C@](O)(Cn1cncn1)c1ccc(F)cc1F	0.125 (≈ 0.369 µM)	0.125 (≈ 0.369 µM)	4 (≈ 11.8 µM)	–	–	–	–	–	–	–	–
CCCN(C1CC1)[C@H](C)[C@](O)(Cn1cncn1)c1ccc(F)cc1F	1 (≈ 2.85 µM)	2 (≈ 5.71 µM)	8 (≈ 22.8 µM)	–	–	–	–	–	–	–	–
CCN[C@H](C)[C@](O)(Cn1cncn1)c1ccc(F)cc1F	0.5 (≈ 1.69 µM)	0.5 (≈ 1.69 µM)	32 (≈ 108 µM)	–	–	–	–	–	–	–	–
C[C@@H](NCc1ccc(Br)cc1)[C@](O)(Cn1cncn1)c1ccc(F)cc1F	0.0156 (≈ 0.0357 µM)	0.125 (≈ 0.286 µM)	0.5 (≈ 1.14 µM)	–	–	–	–	–	–	–	–
C[C@@H](NCC1CC1)[C@](O)(Cn1cncn1)c1ccc(F)cc1F	0.125 (≈ 0.388 µM)	0.125 (≈ 0.388 µM)	8 (≈ 24.8 µM)	–	–	–	–	–	–	–	–
OC(Cn1cncn1)(Cn1cncn1)c1ccc(F)cc1F [FLUCONAZOLE]	1 (≈ 3.27 µM)	2 (≈ 6.53 µM)	> 64	0.25 (≈ 0.816 µM)	8 (≈ 26.1 µM)	32 (≈ 104 µM)	1 (≈ 3.27 µM)	1 (≈ 3.27 µM)	32 (≈ 104 µM)	0.5 (≈ 1.63 µM)	Active
COCCCN[C@H](C)[C@](O)(Cn1cncn1)c1ccc(F)cc1F	0.25 (≈ 0.734 µM)	0.5 (≈ 1.47 µM)	2 (≈ 5.88 µM)	–	–	–	–	–	–	–	–
CC(C)N[C@H](C)[C@](O)(Cn1cncn1)c1ccc(F)cc1F	0.25 (≈ 0.806 µM)	0.25 (≈ 0.806 µM)	16 (≈ 51.6 µM)	–	–	–	–	–	–	–	–
C[C@@H](n1cc(-c2ccccc2F)nn1)[C@](O)(Cn1cncn1)c1ccc(F)cc1F	0.125 (≈ 0.302 µM)	0.125 (≈ 0.302 µM)	32 (≈ 77.2 µM)	–	–	–	–	–	–	–	–
C[C@@H](n1cc(-c2ccncc2)nn1)[C@](O)(Cn1cncn1)c1ccc(F)cc1F	1 (≈ 2.52 µM)	1 (≈ 2.52 µM)	> 64	–	–	–	–	–	–	–	–
COc1ccc(-c2cn([C@H](C)[C@](O)(Cn3cncn3)c3ccc(F)cc3F)nn2)cc1	0.125 (≈ 0.293 µM)	0.0625 (≈ 0.147 µM)	> 64	–	–	–	–	–	–	–	–
C[C@@H](n1cc(-c2cccc(Cl)c2)nn1)[C@](O)(Cn1cncn1)c1ccc(F)cc1F	0.0625 (≈ 0.145 µM)	0.0625 (≈ 0.145 µM)	> 64	–	–	–	–	–	–	–	–
C[C@@H](N1CCOCC1)[C@](O)(Cn1cncn1)c1ccc(F)cc1F	0.0312 (≈ 0.0924 µM)	0.0156 (≈ 0.0461 µM)	0.125 (≈ 0.369 µM)	0.0156 (≈ 0.0461 µM)	0.0625 (≈ 0.185 µM)	0.5 (≈ 1.48 µM)	0.0625 (≈ 0.185 µM)	0.0312 (≈ 0.0924 µM)	0.5 (≈ 1.48 µM)	0.0625 (≈ 0.185 µM)	Active
C[C@@H](N(C)C1CC1)[C@](O)(Cn1cncn1)c1ccc(F)cc1F	0.125 (≈ 0.388 µM)	0.125 (≈ 0.388 µM)	8 (≈ 24.8 µM)	–	–	–	–	–	–	–	–
C[C@@H](NC1CC1)[C@](O)(Cn1cncn1)c1ccc(F)cc1F	0.0156 (≈ 0.0506 µM)	0.0156 (≈ 0.0506 µM)	1 (≈ 3.24 µM)	0.0078 (≈ 0.0253 µM)	0.125 (≈ 0.405 µM)	0.5 (≈ 1.62 µM)	0.0625 (≈ 0.203 µM)	0.0156 (≈ 0.0506 µM)	0.5 (≈ 1.62 µM)	0.25 (≈ 0.811 µM)	–
C[C@@H](n1cc(-c2ccc(Br)cc2)nn1)[C@](O)(Cn1cncn1)c1ccc(F)cc1F	0.25 (≈ 0.526 µM)	0.25 (≈ 0.526 µM)	> 64	–	–	–	–	–	–	–	–
CCCCc1ccc(-c2cn([C@H](C)[C@](O)(Cn3cncn3)c3ccc(F)cc3F)nn2)cc1	4 (≈ 8.84 µM)	8 (≈ 17.7 µM)	> 64	–	–	–	–	–	–	–	–
C[C@@H](NC1CCCCC1)[C@](O)(Cn1cncn1)c1ccc(F)cc1F	0.5 (≈ 1.43 µM)	0.5 (≈ 1.43 µM)	8 (≈ 22.8 µM)	–	–	–	–	–	–	–	–
C[C@@H](N(Cc1ccccc1)C1CC1)[C@](O)(Cn1cncn1)c1ccc(F)cc1F	8 (≈ 20.1 µM)	8 (≈ 20.1 µM)	8 (≈ 20.1 µM)	–	–	–	–	–	–	–	–
